Laboratory results: PubChem BioAssay AID651708 (Sanford-Burnham Center for Chemical Genomics, 2012)
The source made the active and inactive calls.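 How the source made its calls: active means compound with IC50 above 30 µM at both the APJ and CCR6 off-target receptors, and at most 10 µM at CXCR6; inactive means the rest.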

Experiments:
Test in all cases: antagonism across CCR6, APJ and CXCR6 receptors, profiling panel, selectivity assay for CXCR6 antagonist project, cell-based, CHO-K1 PathHunter beta-arrestin, luminescence, set 3 (AID 651708)
[1] = target: C-C chemokine receptor type 6 (Homo sapiens) (UniProt P51684); conditions: antagonist mode
Outline: (§1)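 Signal: β-arrestin recruitment luminescence; test system: CHO-K1 PathHunter β-arrestin cell lines for APJ, CCR6 or CXCR6; also added: APJ 10 nM Apelin-13, CCR6 14 nM CCL20, CXCR6 CXCL16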

[2] = target: Apelin receptor (Homo sapiens) (UniProt P35414); conditions: antagonist mode, APJ
Outline: as §1

[3] = target: C-X-C chemokine receptor type 6 (Homo sapiens) (UniProt O00574); conditions: antagonist mode
Outline: as §1

Chain of Apelin receptor (Homo sapiens) (P35414 whole entry, looked up): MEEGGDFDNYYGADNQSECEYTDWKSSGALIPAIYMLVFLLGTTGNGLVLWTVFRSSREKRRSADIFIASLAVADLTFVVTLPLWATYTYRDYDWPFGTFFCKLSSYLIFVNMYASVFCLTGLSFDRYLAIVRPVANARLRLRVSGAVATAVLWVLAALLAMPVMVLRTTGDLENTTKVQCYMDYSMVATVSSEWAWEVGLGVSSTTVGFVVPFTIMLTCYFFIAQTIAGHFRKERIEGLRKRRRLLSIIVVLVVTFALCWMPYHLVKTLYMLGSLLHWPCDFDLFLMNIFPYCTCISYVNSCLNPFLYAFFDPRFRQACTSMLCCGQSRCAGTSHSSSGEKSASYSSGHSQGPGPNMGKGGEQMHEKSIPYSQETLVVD
Chain of C-C chemokine receptor type 6 (Homo sapiens) (P51684 whole entry, looked up): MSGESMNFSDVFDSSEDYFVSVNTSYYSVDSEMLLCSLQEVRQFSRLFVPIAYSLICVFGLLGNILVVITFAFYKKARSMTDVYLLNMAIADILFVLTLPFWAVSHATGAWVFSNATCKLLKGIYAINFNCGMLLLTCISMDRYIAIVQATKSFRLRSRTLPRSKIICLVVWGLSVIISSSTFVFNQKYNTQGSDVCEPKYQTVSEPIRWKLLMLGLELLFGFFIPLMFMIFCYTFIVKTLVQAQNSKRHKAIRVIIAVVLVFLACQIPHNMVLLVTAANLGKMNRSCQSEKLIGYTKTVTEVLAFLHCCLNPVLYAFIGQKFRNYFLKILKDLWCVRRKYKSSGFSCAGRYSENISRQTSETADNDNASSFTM
Chain of C-X-C chemokine receptor type 6 (Homo sapiens) (O00574 whole entry, looked up): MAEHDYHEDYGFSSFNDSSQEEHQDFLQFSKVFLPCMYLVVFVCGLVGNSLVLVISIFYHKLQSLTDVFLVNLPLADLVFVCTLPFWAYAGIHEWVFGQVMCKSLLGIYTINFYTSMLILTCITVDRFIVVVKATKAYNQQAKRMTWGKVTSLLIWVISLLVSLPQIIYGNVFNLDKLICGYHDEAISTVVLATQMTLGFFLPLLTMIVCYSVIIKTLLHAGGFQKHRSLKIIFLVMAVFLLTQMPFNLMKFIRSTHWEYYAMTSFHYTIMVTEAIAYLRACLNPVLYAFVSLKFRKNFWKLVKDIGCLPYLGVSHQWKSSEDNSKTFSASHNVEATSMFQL

Row | IC50 ([1]; CCR6, mean of runs) | IC50 ([1]; CCR6, run 1) [µM] | IC50 ([1]; CCR6, run 2) [µM] | IC50 ([2]; mean of runs) | IC50 ([2]; run 1) [µM] | IC50 ([2]; run 2) [µM] | IC50 ([3]; CXCR6, mean of runs) | IC50 ([3]; CXCR6, run 1) [µM] | IC50 ([3]; CXCR6, run 2) [µM] | Structure (SMILES)
1 | > 79 µM (inactive) | > 79 | > 79 | > 79 µM (inactive) | > 79 | > 79 | > 79 µM (inactive) | > 79 | > 79 | COc1ccc(NC(=O)CN2C3CCCC2CC(NC(=O)c2cccc(OC)c2)C3)cc1 (centres undefined)
2 | > 79 µM (inactive) | > 79 | > 79 | > 79 µM (inactive) | > 79 | > 79 | > 79 µM (inactive) | > 79 | > 79 | COc1cc(OC)cc(C(=O)NC2CC3CCCC(C2)N3CC(=O)Nc2ccc(Cl)cc2)c1 (centres undefined)

Second part, the compound before the results:

Row | Structure (SMILES) | IC50 ([1]; CCR6, mean of runs) | IC50 ([1]; CCR6, run 1) [µM] | IC50 ([1]; CCR6, run 2) [µM] | IC50 ([2]; mean of runs) | IC50 ([2]; run 1) [µM] | IC50 ([2]; run 2) [µM] | IC50 ([3]; CXCR6, mean of runs) | IC50 ([3]; CXCR6, run 1) [µM] | IC50 ([3]; CXCR6, run 2) [µM]
3 | COc1ccc(CN2C3CCCC2CC(NC(=O)c2cc(OC)c(OC)c(OC)c2)C3)cc1 (centres undefined) | > 79 µM (inactive) | > 79 | > 79 | 17.1 µM | 10.1 | 24.2 | > 79 µM (inactive) | > 79 | > 79
4 | O=C(CN1C2CCCC1CC(NC(=O)c1ccc3c(c1)OCO3)C2)Nc1ccc(Cl)cc1 (centres undefined) | > 79 µM (inactive) | > 79 | > 79 | – | > 79 | 36.9 | > 79 µM (inactive) | > 79 | > 79
5 | COc1cc(C(=O)NC2CC3CCCC(C2)N3CC(=O)Nc2ccc(C)cc2)cc(OC)c1OC (centres undefined) | > 79 µM (inactive) | > 79 | > 79 | > 79 µM (inactive) | > 79 | > 79 | 5.69 µM | 5.37 | 6
